The results in this text go back to ChEMBL document CHEMBL1782026, “Synthesis and biological evaluation of 1α,25-dihydroxyvitamin D(3) analogues hydroxymethylated at C-26” (2011).

Calls of active or inactive are those of the source. No cut-off for these calls is given here.

Assay [1] concerns MCF7. Briefly: Antiproliferative activity against human MCF7 cells assessed as DNA level measured after 6 days by calorimetric analysis. The format is functional, cell-based. The gist of the method:
(§1)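 MCF-7 cells in DMEM F12 with 5% FBS at 37 °C, 5% CO2, seeded at 100 000 cells/well in six-well plates. After 24 h, treated in triplicate for 6 days with graded doses or 0.1% ethanol vehicle; medium and ligand replaced every other day. DNA content by Burton assay, expressed as percent of vehicle control; three independent experiments, mean ± SD.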

The subject of assay [2] is MCF7. The experiment in a line: Antiproliferative activity against human MCF7 cells assessed as DNA level at 100 nM measured after 6 days by calorimetric analysis. The format is functional. Conditions: MCF7, 144 h, read-out: GI. The essentials:
as §1

Assay [3] deals with MCF7. The experiment in a line: Antiproliferative activity against human MCF7 cells assessed as DNA level at 10 nM measured after 6 days by calorimetric analysis. The note with it: MCF7, 144 h, read-out: GI. Format: functional. The essentials: as §1
For assay [4], the system named is MCF7. The experiment in a line: Antiproliferative activity against human MCF7 cells assessed as DNA level at 1 nM measured after 6 days by calorimetric analysis. Format: functional. The note with it: MCF7, 144 h, read-out: GI. The essentials: as §1
The test system of assay [5] is SW480-ADH. Briefly: Induction of differentiation of human SW480-ADH cells to adhesive epithelial phenotype at 10^-7 M after 48 hrs by phase-contrast microscopy. The format is functional, cell-based. The essentials: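 SW480-ADH cells in RPMI/10% FCS were exposed for 48 h to 10^-7 M compound or vehicle in charcoal-treated FCS medium. Adhesive epithelial morphology was judged by phase-contrast microscopy; a representative experiment is shown.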

The target in assay [6] is T1, Vitamin D3 receptor (Homo sapiens) (UniProt P11473).
T1 sequence (whole entry): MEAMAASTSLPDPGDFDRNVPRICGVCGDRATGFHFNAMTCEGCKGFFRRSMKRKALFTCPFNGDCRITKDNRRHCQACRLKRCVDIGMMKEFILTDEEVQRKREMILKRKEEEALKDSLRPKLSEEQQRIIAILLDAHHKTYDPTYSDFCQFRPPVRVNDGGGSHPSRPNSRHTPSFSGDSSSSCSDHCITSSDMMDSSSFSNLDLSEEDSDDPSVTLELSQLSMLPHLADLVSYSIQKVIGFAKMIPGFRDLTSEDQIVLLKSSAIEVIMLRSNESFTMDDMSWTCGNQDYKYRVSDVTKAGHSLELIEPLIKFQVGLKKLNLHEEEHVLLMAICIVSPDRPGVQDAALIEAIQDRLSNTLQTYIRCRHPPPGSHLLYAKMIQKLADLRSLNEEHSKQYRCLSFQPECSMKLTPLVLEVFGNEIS
Briefly: Transactivation of human VDR transfected in african green monkey COS7 cells after 24 hrs by luciferase reporter gene assay. The format is cell-based. Conditions: COS-7. The gist of the method:
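Transfected 16 h (Polyfect) with 62.5 ng WT VDR expression plasmid and 125 ng rat 24-hydroxylase promoter VDRE-luciferase. Then treated 24 h with graded concentrations in DMEM with 1% bovine growth serum, lysed, and assayed by dual luciferase; ±SD.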
(In general: In a reporter assay the amount or activity of a reporter protein is the signal.)

In assay [7] the test system is SW480-ADH. Briefly: Induction of E-cadherin expression in human SW480-ADH cell at 10^-7 M after 48 hrs by Western blot analysis. The format is functional, cell-based. The essentials: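 SW480-ADH cells grown in RPMI with 10% FCS, GlutaMAX and penicillin/streptomycin. Treated 48 h at 10^-7 M in charcoal-treated FCS medium; controls received matching vehicle. Anti-E-cadherin Western blot with β-tubulin as loading control and ECL detection. Values are mean fold-increase from two experiments.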
(In western blotting, separated proteins are transferred to a membrane and probed.)

In assay [8] the target is T1, Vitamin D3 receptor (Homo sapiens). Briefly: Transactivation of human VDR transfected in human SW480-ADH cells assessed as vitamin D response element-mediated transcriptional activity measured 8 hrs post infection by luciferase reporter gene assay. Format: cell-based. The essentials:
(§2)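 SW480-ADH cells, transfected in triplicate (JetPEI) with 4VDRE-DR3-tk-LUC reporter, four tandem consensus DR3 VDREs upstream of HSV tk promoter. Treated with graded concentrations in charcoal-treated FCS medium, read at 8 or 48 h. Firefly luciferase normalized to Renilla by dual luciferase assay; mean ± SD, n = 3.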

Assay [9] has the same target. Briefly: Transactivation of human VDR transfected in human SW480-ADH cells assessed as vitamin D response element-mediated transcriptional activity measured 48 hrs post infection by luciferase reporter gene assay. Format: cell-based. The gist of the method:
as §2

On to `C=C1/C(=C\C=C2/CCC[C@]3(C)[C@@H]([C@H](C)CCCC(C)(C)O)CC[C@@H]23)C[C@@H](O)C[C@@H]1O` [CALCITRIOL], for which the “growth inhibition (GI)” value in assay [1] was “Dose-dependent effect”. Besides, in assay [2], the inhibition of growth at 0.1 µM turned out to be 66%. Moreover, in assay [3], the inhibition of growth at 0.01 µM came to 50%. For the same compound, in [4], the inhibition of growth at 0.001 µM stood at 15%.

For the compound `C=C1/C(=C\C=C2/CCC[C@]3(C)[C@@H]([C@H](C)CCC[C@@](C)(O)[C@@H](C)CO)CC[C@@H]23)C[C@@H](O)C[C@@H]1O`, the result in [5], in assay [6] and in assay [7] was Active. The inhibition of growth at 0.1 µM in assay [2] came to 65%. The Activity result in [8] and in [9] was “Dose-dependent effect” in each case.

`C=C1/C(=C\C=C2/CCC[C@]3(C)[C@@H]([C@H](C)CCC[C@@](C)(O)CCO)CC[C@@H]23)C[C@@H](O)C[C@@H]1O`: the outcome in assay [5] and in assay [7] was Active. In addition, in assay [2], the inhibition of growth at 0.1 µM is 53%. Moreover, the Activity entry in assay [8] and in [9] was “Dose-dependent effect” in each case.
